Assay results reported in ChEMBL document CHEMBL1155478, “Novel C-aryl glucoside SGLT2 inhibitors as potential antidiabetic agents: Pyridazinylmethylphenyl glucoside congeners” (Bioorg Med Chem Lett, 2010).

Tests used:
[1] = target: T1, Sodium/glucose cotransporter 2 (Homo sapiens, UniProt P31639); test: Inhibition of human SGLT2 expressed in CHO cells assessed as [14C]alpha-methyl-D-glucopyranoside uptake after 2 hrs by liquid scintillation counting; type: cell-based
T1 sequence (P31639 whole entry): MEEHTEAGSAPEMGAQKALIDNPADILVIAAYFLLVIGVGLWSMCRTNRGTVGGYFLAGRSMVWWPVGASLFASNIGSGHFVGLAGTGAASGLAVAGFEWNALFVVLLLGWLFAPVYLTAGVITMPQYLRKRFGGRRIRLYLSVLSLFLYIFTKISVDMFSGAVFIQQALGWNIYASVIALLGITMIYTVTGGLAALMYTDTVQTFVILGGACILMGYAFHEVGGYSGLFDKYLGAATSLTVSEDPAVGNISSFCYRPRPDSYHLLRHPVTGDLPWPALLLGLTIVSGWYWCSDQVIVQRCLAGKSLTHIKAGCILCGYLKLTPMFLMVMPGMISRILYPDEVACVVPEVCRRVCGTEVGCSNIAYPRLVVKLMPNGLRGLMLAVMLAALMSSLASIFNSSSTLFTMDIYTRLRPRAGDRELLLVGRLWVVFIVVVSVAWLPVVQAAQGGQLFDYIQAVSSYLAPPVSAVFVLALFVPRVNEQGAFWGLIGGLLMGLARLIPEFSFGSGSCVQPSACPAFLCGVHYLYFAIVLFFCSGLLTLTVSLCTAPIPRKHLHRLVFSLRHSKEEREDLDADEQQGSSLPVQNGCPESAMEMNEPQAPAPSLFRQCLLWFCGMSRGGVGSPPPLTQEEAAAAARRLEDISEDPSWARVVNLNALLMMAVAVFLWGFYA
Method in brief: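 CHO cells stably transfected with hSGLT2 (pcDNA3.1(+), G418-selected), seeded at 5 × 10⁴ cells/well and used 1 day later. Cells pre-incubated 10 min at 37 °C in Na⁺-free choline chloride buffer pH 7.4. Then incubated 2 h at 37 °C in NaCl uptake buffer with 1 mM unlabeled AMG plus ¹⁴C-AMG, with inhibitor or DMSO. Washed with 10 mM AMG buffer; radioactivity counted by liquid scintillation.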

Rattus norvegicus [2] = test: Increase of urinary glucose excretion in normal Sprague-Dawley rat assessed per 200 g of body weight at 10 mg/kg, po subsequently dosed orally with 50% aqueous glucose solution measured up to 24 hrs (RVB = […] mg/200 g of body weight); type: functional, Urine
Rattus norvegicus [3] = test: Increase of urinary volume in normal Sprague-Dawley rat at 10 mg/kg, po subsequently dosed orally with 50% aqueous glucose solution measured up to 24 hrs relative to control; type: functional, Urine
Rattus norvegicus [4] = test: Increase of urinary volume in normal Sprague-Dawley rat assessed […] at 10 mg/kg, po subsequently dosed orally with 50% aqueous glucose solution measured up to 24 hrs (RVB = 3.9 +/- 0.23 ml/200 mg body weight)
Rattus norvegicus [5] = test: Increase of urinary glucose excretion in normal Sprague-Dawley rat at 10 mg/kg, po subsequently dosed orally with 50% aqueous glucose solution measured up to 24 hrs relative to control; type: functional, Urine
[6] = Oral bioavailability in Sprague-Dawley rat at 5 mg/kg; type: ADME, organism-based; conditions: in vivo
Method in brief: (§1)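 Male SD rats given a single oral dose of 5 mg/kg. Plasma sampled to obtain Cmax, time to Cmax and elimination half-life after oral dosing. Oral bioavailability (F) determined.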

[7] = Cmax in Sprague-Dawley rat at 5 mg/kg, po after 0.33 hrs; type: ADME, organism-based; parameters: dose 5 mg/kg, route oral; conditions: in vivo; method in brief: as §1
[8] = Elimination half life in Sprague-Dawley rat at 5 mg/kg, po; type: ADME, organism-based; parameters: dose 5 mg/kg, route oral; conditions: in vivo, read-out: beta t1/2 (converted); method in brief: as §1
in vivo = conditions: Sprague-Dawley, rat, po, 5 mg/kg

Row | IC50 [1] [nM] | bioavailability [6] [%] | half-life [8] [h] | Compound | other results
1 | 351 | – | – | COc1cccc(-c2ccc(Cc3cc([C@@H]4O[C@H](CO)[C@@H](O)[C@H](O)[C@H]4O)ccc3Cl)nn2)c1 | –
2 | 110 | – | – | CC(C)Oc1ccc(Cc2cc([C@@H]3O[C@H](CO)[C@@H](O)[C@H](O)[C@H]3O)ccc2Cl)nn1 | –
3 | – | 26.1 | 1.94 | CSc1ccc(Cc2cc([C@@H]3O[C@H](CO)[C@@H](O)[C@H](O)[C@H]3O)ccc2Cl)nn1 | Activity (Rattus norvegicus [2]): 344 mg; fold change (FC) (Rattus norvegicus [3]): 1.3; Activity (Rattus norvegicus [4]): 5.07 mL; fold change (FC) (Rattus norvegicus [5]): 180; Cmax [7]: 310 ng/mL
4 | > 10000 | – | – | Cc1nnc(Cc2cc([C@@H]3O[C@H](CO)[C@@H](O)[C@H](O)[C@H]3O)ccc2Cl)c2ccccc12 | –
5 | – | 88.4 | 4 | CCOc1ccc(Cc2cc([C@@H]3O[C@H](CO)[C@@H](O)[C@H](O)[C@H]3O)ccc2Cl)cc1 [DAPAGLIFLOZIN] | Cmax at 0.67 h (in vivo): 2500 ng/mL
